Consider 27 compounds from ChEMBL document CHEMBL1144361, “Identification of chemokine receptor CCR4 antagonist” (Bioorg Med Chem Lett, 2005).

In assay [1] the target is T1, C-C chemokine receptor type 4 (Homo sapiens, UniProt P51679).
T1 sequence (P51679 whole entry): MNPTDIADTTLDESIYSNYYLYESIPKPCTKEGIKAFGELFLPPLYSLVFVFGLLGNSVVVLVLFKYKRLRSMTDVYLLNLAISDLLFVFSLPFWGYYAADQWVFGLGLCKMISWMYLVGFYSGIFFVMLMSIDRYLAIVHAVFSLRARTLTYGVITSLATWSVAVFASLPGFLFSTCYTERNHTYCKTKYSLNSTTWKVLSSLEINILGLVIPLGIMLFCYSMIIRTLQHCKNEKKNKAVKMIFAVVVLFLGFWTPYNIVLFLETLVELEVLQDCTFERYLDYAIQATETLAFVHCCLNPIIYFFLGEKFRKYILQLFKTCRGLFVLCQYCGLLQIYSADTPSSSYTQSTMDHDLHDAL
Put plainly: Inhibitory concentration against human C-C chemokine receptor type 4. In a few lines:
(§1)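 Whole-cell SPA binding: HEK293 stably expressing human CCR4, 4×10^4 cells/well on poly-L-lysine plates, cultured overnight at 37 °C. Compounds in DMSO (1%). Nonspecific defined with 100 nM unlabeled MDC. 15 min mixing, then 24 h at rt before counting.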

Assay [2] deals with T1, C-C chemokine receptor type 4. Put plainly: Inhibitory concentration against human C-C chemokine receptor type 4; range = 3.6-6.1 uM. In a few lines: as §1
In assay [3] the target is C-C chemokine receptor type 2 (Homo sapiens, UniProt P41597). Put plainly: Inhibitory concentration against C-C chemokine receptor type 2.
Sequence of C-C chemokine receptor type 2 (P41597 whole entry): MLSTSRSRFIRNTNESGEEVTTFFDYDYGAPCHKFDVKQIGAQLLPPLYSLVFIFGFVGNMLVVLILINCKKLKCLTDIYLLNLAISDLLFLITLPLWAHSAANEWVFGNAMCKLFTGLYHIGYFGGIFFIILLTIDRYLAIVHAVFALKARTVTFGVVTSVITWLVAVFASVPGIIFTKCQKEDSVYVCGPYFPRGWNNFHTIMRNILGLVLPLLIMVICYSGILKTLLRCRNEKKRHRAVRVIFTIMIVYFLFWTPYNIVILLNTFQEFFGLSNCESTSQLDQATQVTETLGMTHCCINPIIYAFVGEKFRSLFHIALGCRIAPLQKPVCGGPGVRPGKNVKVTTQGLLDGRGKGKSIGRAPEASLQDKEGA
Assay [4] is described as follows: Inhibitory concentration against C-C chemokine receptor type 3. Set-up: species or system Homo sapiens.
Assay [5] concerns the target C-X-C chemokine receptor type 3 (Homo sapiens) (UniProt P49682). Put plainly: Inhibitory concentration against CXC chemokine receptor 3.

Turning to `CCN(CC)CCCC(C)Nc1ccnc(COc2ccc(F)cc2)c1` (stereo not given), the IC50 (usually the concentration at which inhibition is half-maximal) in assay [1] was determined as 18 µM.

`CCN(CC)CCCC(C)Nc1ccnc(COc2ccccc2)c1` (stereo not given) returned an IC50 in assay [1] of more than 30 µM.

The compound `CCN(CC)CCCC(C)Nc1nccc(OCc2ccc(Cl)cc2Cl)n1` (stereo in doubt; 11a) had a concentration for half-maximal inhibition (IC50) in assay [1] of 1.5 µM.

The compound `CCN(CC)CCCNc1nccc(OCc2ccc(Cl)cc2Cl)n1` returned a concentration for half-maximal inhibition (IC50) in assay [1] of 8 µM.

On to `CCN(CC)CCCC(C)Nc1ccnc(COc2cccc(Cl)c2)n1` (stereo not given), for which the concentration for half-maximal inhibition (IC50) in assay [1] was 25 µM.

In turn, `CCN(CC)CCCC(C)Nc1ccnc(COc2ccc(OC)cc2OC)n1` (stereo not given) came in with a half-maximal inhibitory concentration (IC50) in assay [1] of more than 30 µM.

As to `CCN(CC)CCCCNc1nccc(OCc2ccc(Cl)cc2Cl)n1`, in assay [1], half-maximal inhibition (IC50) was put at 3 µM.

In assay [1], `CCN(CC)CCCC(C)Nc1nccc(OCc2ccc(Cl)cc2Cl)n1` (stereo in doubt; 10a) gave an IC50 of 1.5 µM.

The compound `CCN(CC)CCCC(C)Nc1nc(-c2ccccc2)nc2ccccc12` (stereo not given) displayed an IC50 in assay [1] of more than 25 µM.

Compound `CCN(CC)CCCC(C)Nc1nc(Cc2ccccc2)nc2ccccc12` (stereo not given) showed an IC50 in assay [1] of 10 µM.

For the compound `CCN(CC)CCCC(C)Nc1ccnc(COc2cc(Cl)cc(Cl)c2)n1` (stereo not given), 25 µM corresponded to half-maximal inhibition in assay [1] (IC50).

On to `CC(C)CCCC(C)Nc1nccc(OCc2ccc(Cl)cc2Cl)n1` (stereo not given), for which the IC50 in assay [1] is more than 10 µM.

In assay [1], `CCN(CC)CCCC(C)Nc1nc(-c2ccc3ccccc3c2)nc2ccccc12` (stereo not given) returned an IC50 of 2.5 µM.

The compound `CCN(CC)CCCC(C)Nc1ccnc(COc2ccc(Cl)c(Cl)c2)c1` (stereo not given) displayed a half-maximal inhibitory concentration (IC50) in assay [1] of 4 µM.

In assay [1], `CCN(CC)CCCC(C)Nc1nc(CCc2ccccc2)nc2ccccc12` (stereo not given) yielded an IC50 of 2.4 µM.

On to `CCN(CC)CCCC(C)Nc1nc(C(=O)Nc2ccccc2)nc2ccccc12` (stereo not given), for which, in assay [1], the half-maximal inhibitory concentration (IC50) is more than 10 µM.

Compound `CCN(CC)CCCC(C)Nc1nc(/C=C/c2ccccc2)nc2ccccc12` (stereo not given) returned an IC50 in assay [2] of 6.1 µM.

For `CCN(CC)CCCC(C)Nc1ccnc(OCc2ccc(Cl)cc2Cl)n1` (stereo not given), in assay [1], half-maximal inhibition (IC50) was put at 2.8 µM.

On to `CCN(CC)CCCC(C)Nc1ccnc(COc2ccc(Cl)cc2Cl)c1` (stereo not given), for which the half-inhibitory concentration (IC50) in assay [1] amounted to 1.2 µM.

Compound `CCN(CC)CCCC(C)Nc1ccnc(COc2ccccc2Cl)c1` (stereo not given) displayed a half-maximal inhibitory concentration (IC50) in assay [1] of 17 µM.

Turning to `CCN(CC)CCCC(C)Nc1nc(COc2ccccc2)nc2ccccc12` (stereo not given), in assay [1], the half-maximal inhibitory concentration (IC50) was found to be 2 µM.

On to `CCN(CC)CCCC(C)Nc1ccnc(COc2cccc(OC)c2)n1` (stereo not given), for which the concentration for half-maximal inhibition (IC50) in assay [1] was more than 30 µM.

The compound `CN(C)CCCCCNc1nccc(OCc2ccc(Cl)cc2Cl)n1` showed an IC50 in assay [1] of 2 µM.

Turning to `CCN(CC)CCCC(C)Nc1nccc(NCc2ccc(Cl)cc2Cl)n1` (stereo not given), the IC50 in assay [3] was more than 10 µM; in assay [4] it was 2 µM; in assay [1], 0.27 µM; in assay [5], more than 30 µM.

The compound `CCN(CC)CCNc1nccc(OCc2ccc(Cl)cc2Cl)n1` yielded an IC50 in assay [1] of 9 µM.

For the compound `CCN(CC)CCCC(C)Nc1ccnc(COc2ccc(Cl)cc2)c1` (stereo not given), the midpoint of inhibition in assay [1], the IC50, lay at 20 µM.

`CCN(CC)CCCC(C)Nc1nc(CCCc2ccccc2)nc2ccccc12` (stereo not given) yielded an IC50 in assay [1] of more than 10 µM.
